For one molecule, Weight change, ILS and MST results are on record in ChEMBL document CHEMBL1122269, “Synthesis and biological evaluation of neutral derivatives of 5-fluoro-2'-deoxyuridine 5'-phosphate” (1983).

The test system of test [1] is P388. The test can be described thus: Average percentage weight change on day 6 in murine leukemia P388 sensitive to 5-FU at dose 180 mg/kg. It counts as functional, Mus musculus. The gist of the method: (§1)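 Male BDF₁ mice, six per group, average weight 23 g, were inoculated ip on day 0 with 1×10^6 P-388 leukemia cells, either 5-FU-sensitive or 5-FU-resistant. Compound in 0.9% saline was given ip once daily for 5 consecutive days, starting 24 h after tumor transplantation. Saline-treated animals served as controls.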

In test [2] the test system is P388. The test can be described thus: Percentage increase in life span of murine leukemia P388 sensitive to 5-FU, at dose 108 mg/kg. It counts as functional. To be noted: Mus musculus. Put shortly:
(§2)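 P-388 model in male BDF₁ mice, six per group, average weight 23 g: 1×10^6 cells ip on day 0, then compound in 0.9% saline ip daily ×5 from 24 h. Mice were observed up to 60 days. % ILS = (T/C − 1) × 100, using median survival of treated mice versus saline-treated controls.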

Test [3] relates to P388. Put plainly: Average percentage weight change on day 6 in murine leukemia P388 resistant to 5-FU at dose 300 mg/Kg. It is filed as functional, Mus musculus. The gist of the method: as §1
Test [4] has as its system P388. The test can be described thus: Percentage increase in life span of murine leukemia P388 sensitive to 5-FU, at dose 300 mg/kg. Particulars: Mus musculus. It is filed as functional. Put shortly: as §2
The test system of test [5] is P388. The test can be described thus: Average percentage weight change on day 6 in murine leukemia P388 sensitive to 5-FU at dose 500 mg/kg. It is filed as functional, Mus musculus. The gist of the method:
as §1

The test system of test [6] is P388. The test can be described thus: Median survival time (MST) of murine leukemia P388 (1*10e 6 cells) resistant to 5-FU in mice at dose of 300 mg/kg(ip). It counts as functional, Mus musculus. Put shortly:
(§3)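 Male BDF₁ mice, six per group, average weight 23 g, were inoculated ip with 1×10^6 P-388 cells on day 0. Compound in 0.9% saline was given ip daily for 5 days from 24 h post-implant. Mice were followed for 60 days or until death, and median survival time was recorded. Saline-treated controls numbered 20 mice.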

Test [7] has as its system P388. Put plainly: Percentage increase in life span of murine leukemia P388 sensitive to 5-FU at dose 500 mg/kg. It counts as functional. Particulars: Mus musculus. The gist of the method:
as §2

Test [8] relates to P388. Put plainly: Average percentage weight change on day 6 in murine leukemia P388 resistant to 5-FU at dose 108 mg/kg. It is filed as functional, Mus musculus. Put shortly:
as §1

In test [9] the test system is P388. Put plainly: Median survival time (MST) of murine leukemia P388 (1*10e 6 cells) sensitive to 5-FU in mice at dose of 108 mg/kg(ip). It counts as functional, Mus musculus. Put shortly:
as §3

The test system of test [10] is P388. The test can be described thus: Average percentage weight change on day 6 in murine leukemia P388 sensitive to 5-FU at dose 108 mg/kg. It is filed as functional, Mus musculus. The gist of the method: as §1
The subject of test [11] is P388. The test can be described thus: Median survival time (MST) of murine leukemia P388 (1*10e 6 cells) sensitive to 5-FU in mice at dose of 500 mg/kg(ip). It is filed as functional, Mus musculus. The gist of the method:
as §3

In test [12] the test system is P388. The test can be described thus: Percentage increase in life span of murine leukemia P388 resistant to 5-FU at dose 180 mg/kg. It is filed as functional. Particulars: Mus musculus. The gist of the method: as §2
Test [13] has as its system P388. Put plainly: Median survival time (MST) of murine leukemia P388 (1*10e 6 cells) sensitive to 5-FU in mice at dose of 180 mg/kg(ip). It counts as functional, Mus musculus. Put shortly:
as §3

Test [14] concerns P388. Put plainly: Median survival time (MST) of murine leukemia P388 (1*10e 6 cells) resistant to 5-FU in mice at dose of 500 mg/kg(ip). It counts as functional, Mus musculus. The gist of the method: as §3
Test [15] concerns P388. The test can be described thus: Average percentage weight change on day 6 in murine leukemia P388 resistant to 5-FU at dose 180 mg/kg. It counts as functional, Mus musculus. The gist of the method: as §1
For test [16], the system named is P388. The test can be described thus: Percentage increase in life span of murine leukemia P388 resistant to 5-FU at dose 500 mg/kg. It is filed as functional. To be noted: Mus musculus. Put shortly: as §2
The subject of test [17] is P388. The test can be described thus: Median survival time (MST) of murine leukemia P388 (1*10e 6 cells) resistant to 5-FU in mice at dose of 108 mg/kg(ip). It is filed as functional, Mus musculus. Put shortly: as §3
The subject of test [18] is P388. The test can be described thus: Percentage increase in life span of murine leukemia P388 resistant to 5-FU, at a dose 300 mg/kg. It counts as functional. Particulars: Mus musculus. Put shortly:
as §2

The subject of test [19] is P388. Put plainly: Percentage increase in life span of murine leukemia P388 resistant to 5-FU at dose 108 mg/kg. It counts as functional. To be noted: Mus musculus. Put shortly: as §2
Test [20] concerns P388. The test can be described thus: Median survival time (MST) of murine leukemia P388 (1*10e 6 cells) resistant to 5-FU in mice at dose of 180 mg/kg(ip). It counts as functional, Mus musculus. Put shortly: as §3
The test system of test [21] is P388. The test can be described thus: Average percentage weight change on day 6 in murine leukemia P388 resistant to 5-FU at dose 500 mg/kg. It counts as functional, Mus musculus. The gist of the method:
as §1

Test [22] deals with P388. The test can be described thus: Median survival time (MST) of murine leukemia P388 (1*10e 6 cells) sensitive to 5-FU in mice at dose of 300 mg/kg(ip). It counts as functional, Mus musculus. The gist of the method: as §3
Test [23] has as its system P388. The test can be described thus: Percentage increase in life span of murine leukemia P388 sensitive to 5-FU, at dose 180 mg/kg. It is filed as functional. Particulars: Mus musculus. The gist of the method: as §2
The test system of test [24] is P388. The test can be described thus: Average percentage weight change on day 6 in murine leukemia P388 sensitive to 5-FU at dose 300 mg/kg. It counts as functional, Mus musculus. The gist of the method:
as §1

The ILS is the gain in survival time of treated over control animals, in per cent. Take `O=c1[nH]c(=O)n([C@H]2C[C@H](O)[C@@H](COP3(=O)OCCCO3)O2)cc1F`: the Weight change in the test on P388 [1] is listed as 0%; in the test on P388 [3], 1.2%; with P388 [5] it was -12.4%; with P388 [8], 6.3%; in the test with P388 [10], 1.7%; in the test with P388 [15], 4.1%. The figures for the Weight change in the test on P388 [21] and in the test on P388 [24] were 0.6% and -8.8%, respectively. Further, the values for the ILS at 108 mg/kg with P388 [2] and with P388 [19] were 11% and 0%, respectively. Besides, the ILS at 300 mg/kg came to 22% in the test with P388 [4] and 0% in the test on P388 [18]. For the same molecule, the MST in the test on P388 [6] came to 10 days; in the test with P388 [9], 10 days; in the test on P388 [11], 12 days; in the test with P388 [13], 10 days; in the test with P388 [14], 10 days; with P388 [17] it was 10 days. The MST amounted to 10 days with P388 [20] and 11 days with P388 [22]. The ILS at 500 mg/kg in the test on P388 [7] came to 33%; in the test with P388 [16] it was 0%. Also, the ILS at 180 mg/kg in the test with P388 [12] was determined as 0%; in the test on P388 [23], 11%.
